The source of these data is PMC4258449 (Nitric oxide : biology and chemistry / official journal of …, 2014).

Structures are written as SMILES. Like-named read-outs stand apart in the source and are kept apart here.

The conditions of series [1]: physiological conditions; cited from earlier work.
Series [2] deals with MDA-MB-231 and MCF-7 cells. Conditions: cited from earlier work.
Series [3] has as its system MDA-MB-231 cells. Description: MTT viability assay, 5 combined with tamoxifen. Type of series: cell-based, human.
The format of series [4] is physicochemical. Conditions: for half-life: assay buffer: 50 µM DTPA in phosphate-buffered saline; for k (decomposition rate constant): pH 7.4, 37 °C, assay buffer.
For series [5], the system named is MCF-7 cells. Kind of series: Clonogenic cell viability assay. Type of series: cell-based, human. Conditions: MCF-7, 0.5–20 mM, 24 h treatment. A digest of the protocol: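 MCF-7 cells in RPMI 1640 with 10% FBS and penicillin/streptomycin at 37 °C, 5% CO2, were seeded at 400,000 per 60-mm dish and grown 48 h. They were exposed in growth medium for 24 h, PBS-washed twice, trypsinized, counted and replated at 100, 1,000 or 10,000 per plate in triplicate. Colonies were crystal-violet stained after 10–12 d and counted. Experiments were repeated at least twice; mean ± SD.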

In series [6] the test system is MDA-MB-231 breast cancer cells. Kind of series: Intracellular HNO/NO release with DAF-FM-2DA. As to conditions: 10 µM donor, MDA-MB-231 cells loaded with 10 µM DAF-FM-2DA, 37 °C. Type of series: cell-based, human. Put shortly: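 They then received 10 µM donor, given as ionic diazeniumdiolates in 10 mM NaOH or the ester-protected form in ethanol (<0.1%). The rise in fluorescence (ex 485/em 535 nm) was followed over time at 37 °C. n = 2, six replicates per plate; mean ± SD.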

Series [7] deals with MCF-7 or MDA-MB-231 cells. Kind of series: MTT viability assay. As to conditions: read-out: IC50 (cytotoxicity), 48 h, 10–100 µM. Type of series: cell-based, human. Put shortly:
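Breast cancer cells were seeded at 8,000–10,000 per well and grown overnight. They were treated 48 h with test compound (10–100 µM) or ethanol vehicle (<0.1% v/v). MTT (5 mg/mL solution) was added for 1 h at 37 °C, medium was removed, formazan was dissolved in DMSO, and absorbance was read at 550 nm. Growth inhibition was expressed as % of matching control; n ≥ 3, mean ± SD.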
On the technique in general: Tetrazolium assays rely on reduction of a dye to a coloured formazan, in cell work by metabolically active cells.

The conditions of series [8]: guinea pig, pH 7.4.

By half-life is commonly meant the time needed for the level to fall by half in the phase considered. As to `[Na+].[Na+].[O-][N+]([O-])=NO` [Angeli’s salt, sodium trioxodinitrate], the half-life in series [1] was ~ 2 min. In series [2], the “concentration range inhibiting proliferation” value is recorded as “millimolar range”.
For orientation: viability means a per cent measure of how many cells are alive, often set against a control. On to `CC/C(=C(\c1ccccc1)c1ccc(OCCN(C)C)cc1)c1ccccc1` [tamoxifen, Tamoxifen, reference compound], for which the viability at 10 µM in series [3] (Homo sapiens, MDA-MB-231, 48 h) came out at 76 ± 13%.
`[Na+].[O-]N=[N+]([O-])NC1CCCC1` [Compound 1, Sodium 1-(N-cyclopentylamino)diazen-1-ium-1,2-diolate] registered a half-life in series [4] (pH 7.4) of 3.6 ± 0.08 min. For the same compound, the “k (decomposition rate constant)” value in series [4] is listed as 3.2 ± 0.07 × 10^−3 s^−1. Also, in series [5], the “cytotoxicity (clonogenic assay)” value is “lowest cytotoxicity”.
`[Na+].[O-]N=[N+]([O-])NC1CCCCCCC1` [Compound 4, Sodium 1-(N-cyclooctylamino)diazen-1-ium-1,2-diolate] came in with a half-life in series [4] (pH 7.4) of 5.4 ± 0.07 min. For the same compound, the “k (decomposition rate constant)” value in series [4] was 2.1 ± 0.02 × 10^−3 s^−1.
On to `CC(C)N[N+]([O-])=N[O-].[Na+]` [IPA/NO, sodium 1-(N-isopropylamino)diazen-1-ium-1,2-diolate], for which the half-life in series [1] is listed as 6.7 min.
In the case of `[Na+].[O-]N=[N+]([O-])NC1CCCCC1` [Compound 2, Sodium 1-(N-cyclohexylamino)diazen-1-ium-1,2-diolate], in series [4] (pH 7.4), the half-life was determined as 6.1 ± 0.02 min.
As usually defined, the IC50 is the concentration at which inhibition is half-maximal. For the compound `CC(=O)OCON=[N+]([O-])NC1CCCC1` [Compound 5, O^2-(Acetoxymethyl) 1-(cyclopentylamino)diazen-1-ium-1,2-diolate], the “DAF-FM fluorescence signal relative to the four ionic compounds” value in series [6] was ~ 3 fold. Also, the viability in series [3] (5 at 75 µM, 48 h, MB-231 cells) came to 75 ± 6%. For the same compound, the IC50 in series [7] was approximately 100 µM. In series [4] (absence of serum, pH 9), the “decomposition rate constant at pH 9” value is listed as 5.0 × 10^−3 s^−1. The compound further yielded a half-life of decomposition in series [4] (pH 7.4) of 21 min. For the same compound, the “half-life of decomposition in the presence of serum esterases” value in series [8] came to 5.8 min.
Take `[Na+].[O-]N=[N+]([O-])NC1CCCCCC1` [Compound 3, Sodium 1-(N-cycloheptylamino)diazen-1-ium-1,2-diolate]: in series [4] (pH 7.4), the half-life was found to be 5.9 ± 0.04 min.
